Compound activity from PubChem BioAssay.
FGF22 binding = shifts melting point of recombinant human FGF22 | recombinant FGF22 thermal shift, SYPRO orange fluorescence; percent of sucrose octasulfate shift, DMSO zero | activity (Tm shift, normalised), % at 9.99 µM | 1.5% of 340,000 active;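 active = mean Tm shift, scaled 0 neutral to 100 positive control, at about 1.3% or above, every replicate too, limit read from the data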
XiGFP reactiv = X-chromosome reactivation activator; activation, % at 7.58 µM; 0.055% of 360,000 active; XiGFP mouse fibroblasts, % GFP-positive cells imaging, 3 d; cells co-treated with 5-aza-dC sensitizer; scaled so ellipticine positive control = 100%;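 active = mean normalized replicate activation at least 10% and every replicate at or above 10%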;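 note: 0% = median of on-plate neutral control wells and 100% = ellipticine 6 µM median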
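Material: XiGFP fibroblasts, SV40-immortalized. Buffer or medium: DMEM plus 5-aza-dC sensitizer. Compound: single concentration per compound, delivered by pin transfer. Times: 3 days compound exposure. Controls: ellipticine 6 µM.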
DENV2 CPE rescue = inhibitors of DENV2 cytopathic effect. DENV2-infected cells, cytopathic effect rescue, plate reader. CPE inhibition, % at 9.99 µM. 1.7% of 350,000 active; in the data active = CPE inhibition above about 20%, passing the limit was not always enough; tested in BHK-21 cells;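 note: 0% = median of neutral control wells and 100% = median of positive control wells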
Statin myotox sup = protects C2C12 myotubes from simvastatin toxicity. ATP luminescence, 48 h; scaled: DMSO 0, geranylgeraniol control 100. rescue of ATP level, % at 7.49 µM. 0.78% of 330,000 active. AID 602340;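 active = mean ATP rescue above about 67%, or every replicate alone reaching that limit, limit read from the data, passing the limit was not always enough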;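 note: myotubes were challenged with 10 µM simvastatin during compound exposure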
E-selectin induc = E-selectin induction on HUVECs | HUVEC E-selectin immunofluorescence imaging; normalized: neutral wells 0, TNF-alpha wells 100 | activation, % at 7.58 µM | 0.37% of 260,000 active;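 active = mean E-selectin-positive cell signal at least 10% of the positive control, reached in at least 60% of replicates, without over 20% cell loss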
Target sequence (P16581 whole entry, looked up): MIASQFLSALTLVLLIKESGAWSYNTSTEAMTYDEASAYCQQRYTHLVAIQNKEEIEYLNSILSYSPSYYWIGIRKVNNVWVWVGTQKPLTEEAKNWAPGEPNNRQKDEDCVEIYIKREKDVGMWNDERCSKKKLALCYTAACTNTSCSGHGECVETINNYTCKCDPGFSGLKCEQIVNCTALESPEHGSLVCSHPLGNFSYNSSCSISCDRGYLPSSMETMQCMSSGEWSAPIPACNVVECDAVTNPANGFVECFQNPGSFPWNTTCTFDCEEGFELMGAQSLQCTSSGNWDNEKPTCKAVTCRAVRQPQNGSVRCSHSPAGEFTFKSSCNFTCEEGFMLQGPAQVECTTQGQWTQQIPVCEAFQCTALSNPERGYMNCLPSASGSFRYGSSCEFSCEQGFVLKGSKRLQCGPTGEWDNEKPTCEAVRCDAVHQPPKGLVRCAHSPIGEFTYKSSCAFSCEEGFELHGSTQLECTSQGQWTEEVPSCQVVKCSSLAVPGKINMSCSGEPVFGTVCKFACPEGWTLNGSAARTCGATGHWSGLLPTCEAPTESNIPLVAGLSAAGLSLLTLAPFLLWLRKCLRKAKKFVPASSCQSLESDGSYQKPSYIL
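System: HUVEC, human umbilical vein endothelial cells; quantity: 3,000 cells/well; buffer or medium: EGM-2 medium, gelatin-coated wells; dosing: single-point compound dose; detection: immunofluorescence imaging; evaluation: % PE-positive cells; benchmarks: TNF-alpha, DMSO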
PglD inh = blocks C. jejuni PglD acetyltransferase activity | purified PglD enzyme, DTNB colorimetric CoA detection | inhibition, % at 12.5 µM | AID 602405 | 0.098% of 360,000 active; in the data active = inhibition above about 16%, passing the limit was not always enough
* = called active by the depositor; ? = inconclusive; . = not tested or not shown; ! = repeats disagree. Most compounds without a hit are left out; they make up all but 3.3% or so of the library.

SMILES	FGF22 binding	XiGFP reactiv	DENV2 CPE rescue	Statin myotox sup	E-selectin induc	PglD inh
O=C(N/C(=C\c1cccnc1)C(=O)N1CCOCC1)c1cccc(Br)c1	.	.	.	-1.1	.	-2.9
CCCCNC(=O)C[C@@H]1C[C@@]2(C(=O)OC)CC(C)(C)CC=C2N(CCc2ccc(OC)c(OC)c2)C1=O	40.3*	0.3	15.5	.	0.0	.
CCOc1nc2ccccc2cc1C=O	43.4*	0.1	-2.3	.	2.7	.
O=C(c1cccnc1)N1CC(=O)N2[C@H](CO)[C@H](c3ccc(/C=C/c4ccccc4)cc3)[C@H]2C1	.	0.0	-5.4	.	-0.3	.
CC(C)(C)c1ccc(C#C[C@@H]2C=C[C@H](O)[C@@H](COC(=O)Nc3ccccc3)O2)cc1	44.5*	0.3	?	.	-0.3	.
Cc1noc(C)c1NC(=O)N(C)C[C@@H]1OCCCC[C@H](C)Oc2ccc(NC(=O)NC3CCCCC3)cc2C(=O)N([C@@H](C)CO)C[C@@H]1C	.	0.1	23.0*	.	.	-0.8
Cc1ccc(CC(=O)NCc2ccc3c(c2)OCO3)cc1	.	.	.	-0.8	.	-0.5
N#CC1CC(c2ccc([N+](=O)[O-])cc2)=NN1c1ccc([N+](=O)[O-])cc1 (stereo not given)	43.7*	0.4	-3.1	-12.2	0.5	0.9
CCC(=O)N1CC2(C1)[C@@H](c1ccc(-c3ccccc3C)cc1)[C@@H](CO)N2C(=O)CC	.	0.2	36.8*	.	0.2	.
Cc1ccc(/C=C/C(=O)O)cc1S(=O)(=O)NCc1ccco1	43.2*	0.0	4.6	7.4	-0.4	-0.6
CN1c2ccc(-c3ccccc3F)cc2[C@H]2[C@H](CCN2S(=O)(=O)c2ccc(F)cc2)[C@H]1CO	-0.1	0.0	65.3*	-6.5	0.3	-3.8
C[C@H](CO)N1C[C@H](C)[C@@H](CN(C)Cc2ccc(Cl)c(Cl)c2)Oc2c(NC(=O)c3ccc(-c4nccs4)cc3)cccc2C1=O	0.0	-0.6	-7.6	.	0.3	-1.0
O=C(C1=C[C@H](C2CC2)C[C@H](OCCCCO)O1)N1CCN(Cc2ccc3c(c2)OCO3)CC1	-0.1	0.0	0.7	0.3	-0.1	14.7
Cc1noc(C)c1NC(=O)Nc1ccc2c(c1)CC(=O)N([C@@H](C)CO)C[C@@H](C)[C@H](CN(C)C(=O)Nc1ccc(F)cc1)O2	-0.5	0.1	-8.1	-8.4	-0.5	-0.5
CC1(C)CCN2CCC(C)(C)c3c(O)ccc1c32	-0.3	80.1*	-15.0	-148.6	.	7.5
CCOCC(=O)NCc1ccc2c(c1)OCO2	.	.	.	76.1*	.	3.8
CCCC#Cc1ccc2c(c1)O[C@H](CN(C)CCC)[C@@H](C)CN([C@H](C)CO)S2(=O)=O	0.0	-0.5	-7.1	-20.3	0.4	-0.1
CC=Cc1ccc2n(c1=O)C[C@H]1[C@H](CO)[C@@H](C(=O)NCc3ccc(F)cc3)N(CC)[C@@H]21 (mixture of isomers)	0.2	0.2	3.5	9.2	0.1	-0.6
CN1CCN(CC(=O)n2c3c(c4ccccc42)CCCC3)CC1	.	.	.	0.3	.	.
O=C(N/N=C/c1cccc([N+](=O)[O-])c1)c1ccc2c(c1)OCCO2	.	.	.	-0.4	-0.6	-2.6
CCN(C(=O)COC(=O)c1cc2c(s1)CCCCC2)C1CCS(=O)(=O)C1 (stereo not given)	0.3	0.0	59.5*	.	0.0	-0.5
Cc1ccc(C2=NN(C(=O)c3ccco3)C(O)(C(F)(F)F)C2)cc1 (stereo not given)	43.9*	0.1	-0.5	-4.3	.	-8.4
COC(=O)c1ccccc1NC(=O)c1ccccc1OC	.	.	.	123.6*	.	-6.2
Cc1c(C(=O)NC(=S)NCC(C)C)oc2ccccc12	-0.1	0.0	0.6	.	0.0	3.0
C[C@@H]1CN([C@@H](C)CO)C(=O)c2cc(NC(=O)c3ccncc3)ccc2O[C@H]1CN(C)C(=O)Nc1ccc2c(c1)OCO2	-0.2	-0.1	-5.9	15.2	?	9.8
O=C(O)C1C(c2ccccc2)=C1c1ccc(Br)cc1 (stereo not given)	43.1*	0.2	7.4	.	0.3	.
